Test results reported in ChEMBL document CHEMBL5625181, “Exploring the 1,3-benzoxazine chemotype for cannabinoid receptor 2 as a promising anti-cancer therapeutic” (Eur J Med Chem, 2023).
Calls of active or inactive are those of the source. No cut-off for these calls is given here.

What was measured:
Cannabinoid receptor 2 [1] = target: T1, Cannabinoid receptor 2 (Homo sapiens, UniProt P34972); assay: Agonist activity at human recombinant Cannabinoid receptor 2 by GTPgammaS binding assay; type: functional
T1 sequence (P34972 whole entry): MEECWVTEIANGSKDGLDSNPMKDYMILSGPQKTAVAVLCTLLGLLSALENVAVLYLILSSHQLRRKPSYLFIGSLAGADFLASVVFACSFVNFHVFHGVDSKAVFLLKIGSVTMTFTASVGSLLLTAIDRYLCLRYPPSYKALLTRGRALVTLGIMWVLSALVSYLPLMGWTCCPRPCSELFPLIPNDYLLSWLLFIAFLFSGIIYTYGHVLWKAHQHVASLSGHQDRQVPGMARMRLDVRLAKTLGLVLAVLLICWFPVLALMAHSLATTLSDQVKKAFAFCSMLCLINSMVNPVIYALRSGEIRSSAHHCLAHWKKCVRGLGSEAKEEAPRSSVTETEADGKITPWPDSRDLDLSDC
Outline: (§1)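 [35S]GTPγS filtration assay. Membranes (5 µg CB2 or 10 µg/well CB1), permeabilized with equal mass of saponin, preincubated 20 min at room temperature with compound (0-100 μM) in 20 mM HEPES, 100 mM NaCl, 10 mM MgCl2, 10 µM GDP, pH 7.4. Then 0.3 nM [35S]GTPγS for 30 min at 37 °C. Quintuplicate, ≥3 experiments. pEC50 from non-linear fit.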

Cannabinoid receptor 2 [2] = target: T1, Cannabinoid receptor 2; assay: Displacement of [3H]CP55,940 from human CB2 receptor expressed in CHO cells membrane assessed as residual activity at 0.1 uM by scintillation counting analysis relative to control; type: cell membranes
Outline: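 Membranes (2.5 µg) from CHO cells stably expressing human CB2, in 50 mM Tris-HCl, 5 mM MgCl2, 1 mM CaCl2, 2 mg/mL BSA, pH 7.4. Incubated 30 min at 37 °C with 0.8 nM [3H]CP55,940 and 0.1 µM compound (final). Nonspecific binding with 1 µM unlabelled CP55,940. Filtered on PEI-soaked GF/B filters, scintillation counted. Quintuplicate, ≥3 experiments.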

BT-549 [3] = assay: Inhibition of colony formation in human BT-549 cells assessed as decrease in number of colonies at 10 uM incubated for 14 days by inverted phase contrast microscope relative to control; type: functional; parameters: scale not given: the % may be the effect or the level left; settings: time 14 day
Outline: (§2)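 BT549 seeded at 1 x 10^3 cells/well and grown at 37 °C for at least 14 days with vehicle or compound. Colonies fixed and stained with 6% glutaraldehyde/0.5% crystal violet for 30 min, then counted by inverted phase-contrast microscopy (10x). Expressed as % of vehicle. Three independent experiments, each at least in triplicate.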

BT-549 [4] = assay: Antiinflammatory activity in human BT-549 cells assessed as decrease in IL-6 level at 10 uM incubated for 48 hrs by ELISA method relative to control; type: functional; parameters: scale not given: the % may be the effect or the level left
Outline: (§3)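 BT549 cells seeded at 1.5 x 10^4/well and treated after 24 h with vehicle or compound at 37 °C for 48 h. TNF-α and IL-6 in supernatant measured by ELISA at 450 nm against a recombinant cytokine standard curve (0-1000 pg/mL). Expressed as % of vehicle. Three independent experiments, each in triplicate.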

Cannabinoid receptor 2 [5] = target: T1, Cannabinoid receptor 2; assay: Agonist activity at human Cannabinoid receptor 2 in BT-549 cells assessed as downregulation in ERK1/2 phosphorylation level at 10 uM and observed within 5 min by Western blot analysis relative to control; type: functional, cell-based
Outline: (§4)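 BT549 cells, untransfected or transfected with scramble oligo or CNR2 siRNA, incubated at 37°C with or without 10 μM compound for the indicated periods. Phospho-ERK1/2 measured by Western blot on whole lysates (20-40 µg/lane, SDS-PAGE, PVDF, enhanced chemiluminescence). Values compared with relative vehicle-treated cells.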

MDA-MB-231 = assay: Antiproliferative activity against human triple negative MDA-MB-231 cells assessed as change in cell proliferation by MTT assay; type: functional, cell-based
Outline: (§5)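 Cells seeded at 1.5 x 10^4/well and incubated overnight; sub-confluent cells treated at 37 °C for 24, 48 or 72 h. MTT added (final 1 mg/mL), 3 h at 37°C in the dark, formazan dissolved in DMSO, read at 590 nm. Expressed as % of vehicle; mean ± SEM of three experiments, each at least in quintuplicate.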

Cannabinoid receptor 1 = Cannabinoid receptor 1 (Homo sapiens, UniProt P21554); assay: Agonist activity at human recombinant Cannabinoid receptor 1 by GTPgammaS binding assay; type: functional; outline: as §1
Chain of Cannabinoid receptor 1 (P21554 whole entry): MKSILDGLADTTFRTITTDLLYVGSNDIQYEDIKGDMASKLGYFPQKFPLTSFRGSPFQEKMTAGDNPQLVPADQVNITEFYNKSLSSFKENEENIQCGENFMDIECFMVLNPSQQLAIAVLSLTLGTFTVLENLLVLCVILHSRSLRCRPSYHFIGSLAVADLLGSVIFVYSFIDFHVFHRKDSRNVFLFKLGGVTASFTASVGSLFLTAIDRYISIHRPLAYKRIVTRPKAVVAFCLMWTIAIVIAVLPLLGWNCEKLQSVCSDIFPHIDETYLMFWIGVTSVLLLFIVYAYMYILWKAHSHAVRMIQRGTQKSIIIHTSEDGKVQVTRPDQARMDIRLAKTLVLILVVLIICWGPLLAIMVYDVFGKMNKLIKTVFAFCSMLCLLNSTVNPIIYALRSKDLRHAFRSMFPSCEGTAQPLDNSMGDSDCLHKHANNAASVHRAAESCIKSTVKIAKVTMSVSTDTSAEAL

BT-549 [6] = assay: Antiproliferative activity against human BT-549 cells assessed as inhibition in cell proliferation incubated after 72 hrs by MTT assay; type: functional, cell-based; settings: dose 0.1-10 µM; outline: as §5
HCC1954 = assay: Antiproliferative activity against human HER2-positive HCC1954 cells assessed as change in cell proliferation by MTT assay; type: functional, cell-based; outline: as §5
BT-549 [7] = assay: Antiproliferative activity against human BT-549 cells assessed as inhibition in cell proliferation at 1 to 10 uM incubated after 24 hrs by MTT assay; type: functional, cell-based; settings: dose 1-10 µM; outline: as §5
Cannabinoid receptor 2 [8] = target: T1, Cannabinoid receptor 2; assay: Agonist activity at human Cannabinoid receptor 2 in BT-549 cells assessed as change in ERK1/2 phosphorylation level at 10 uM and observed after 10 min by westernblot analysis; type: functional, cell-based; outline: as §4
BT-549 [9] = assay: Antiproliferative activity against human BT-549 cells transfected with CNR2 siRNA assessed as inhibition of cell proliferation at 10 uM incubated after 24 hrs by MTT assay; type: functional, cell-based
Outline: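 BT549 cells transfected with 50 nM CNR2 siRNA or scramble control by lipofection. After 24 h, treated with vehicle or 10 µM compound for a further 24 h. Viability by MTT (1 mg/mL, 3 h, 37°C, 590 nm).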

Cannabinoid receptor 2 [10] = target: T1, Cannabinoid receptor 2; assay: Agonist activity at human Cannabinoid receptor 2 in BT-549 cells transfected with CNR2 siRNA assessed as downregulation in ERK1/2 phosphorylation level at 10 uM and observed after 5 mins by Western blot analysis relative to control; type: functional, cell-based; outline: as §4
Cannabinoid receptor 2 [11] = target: T1, Cannabinoid receptor 2; assay: Agonist activity at human Cannabinoid receptor 2 in BT-549 cells assessed as downregulation in ERK1/2 phosphorylation level at 10 uM by westernblot analysis; type: functional, cell-based; settings: filed as agonist, time 5-60 min, TDE = time-dependent effect; outline: as §4
BT-549 [12] = assay: Antiinflammatory activity in human BT-549 cells transfected with CNR2 siRNA assessed as decrease in TNF-alpha level at 10 uM incubated for 48 hrs by ELISA method; type: functional, cell-based
Outline: (§6)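 BT549 cells seeded at 1.5 x 10^4 cells/well, transfected with 50 nM CNR2 siRNA or scramble oligo, then treated with vehicle or 10 μM compound at 37 °C for 48 h. TNF-α and IL-6 in supernatant measured by ELISA at 450 nm. Expressed as % of vehicle; mean ± SEM of three experiments in triplicate.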

BT-549 [13] = assay: Antiinflammatory activity in human BT-549 cells transfected with CNR2 siRNA assessed as decrease in IL-6 level at 10 uM incubated for 48 hrs by ELISA method; type: functional, cell-based; outline: as §6
MCF-10A = assay: Cytotoxicity activity against human MCF-10A cells assessed as change in cell proliferation by MTT assay; type: toxicity, cell-based; outline: as §5
BT-549 [14] = assay: Antiinflammatory activity in human BT-549 cells assessed as decrease in TNF-alpha level at 10 uM incubated for 48 hrs by ELISA method relative to control; type: functional; parameters: scale not given: the % may be the effect or the level left; outline: as §3
BT-549 [15] = assay: Inhibition of colony formation in human BT-549 cells assessed as decrease in number of colonies at 0.1 uM incubated for 14 days by inverted phase contrast microscope relative to control; type: functional, cell-based; settings: time 14.0 day; outline: as §2
BT-549 [16] = assay: Antiproliferative activity against human BT-549 cells assessed as decrease in cell proliferation at 0.1 uM by MTT assay; type: functional, cell-based
Outline: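 BT549 in RPMI-1640 with 10% FBS and insulin, seeded at 1.5 x 10^4/well overnight. Sub-confluent cells treated at 37 °C. MTT added at 1 mg/mL final for 3 h at 37 °C in the dark, formazan dissolved in DMSO, absorbance read at 590 nm. Expressed as % of vehicle.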

BT-549 [17] = assay: Antiproliferative activity against human BT-549 cells transfected with CNR2 siRNA assessed as inhibition of cell proliferation at 0.1 uM incubated after 24 hrs by MTT assay; type: functional, cell-based
Outline: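 BT549 transfected with 50 nM CNR2 siRNA or scramble oligo (Lipofectamine RNAiMAX). After 24 h, treated for a further 24 h. Viability by MTT: 1 mg/mL final for 3 h at 37 °C, formazan dissolved in DMSO, absorbance read at 590 nm.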

Cannabinoid receptor 2 [18] = target: T1, Cannabinoid receptor 2; assay: Agonist activity at human recombinant Cannabinoid receptor 2 assessed as stimulation of GTPgammaS binding at 1 uM by GTPgammaS binding assay relative to control; type: functional
Outline: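 CB2 membranes (ChemiSCREEN) at 5 µg, permeabilised with an equal mass of saponin. Pre-incubated with ligand for 20 min at RT in 20 mM HEPES, 100 mM NaCl, 10 mM MgCl2, pH 7.4, with 10 µM GDP. Then 0.3 nM [35S]GTPγS for 30 min at 37 °C. Stopped with ice-cold phosphate buffer, filtered on PEI-soaked GF/B, scintillation counted. Quintuplicates, ≥3 experiments.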

SMILES	Activity (Cannabinoid receptor 2 [2]) [%]	EC50 (Cannabinoid receptor 1; read-out: pEC50 (converted)) [nM]	EC50 (Cannabinoid receptor 2 [1]; read-out: pEC50 (converted)) [nM]	further results
CC1(C)Oc2cc(OCc3ccc(OC(F)(F)F)cc3)ccc2C(=O)N1Cc1ccc(F)cc1	< 80	–	–	pEC50 (Cannabinoid receptor 2 [1]): inactive
O=C1c2ccc(OS(=O)(=O)c3cccs3)cc2OC2(CCCCC2)N1Cc1ccccc1	< 80	> 10000	–	Activity (BT-549 [3]): 75.4%; Activity (BT-549 [4]): <=70%; Activity (Cannabinoid receptor 2 [5]): 30%; Activity (MDA-MB-231): Active; EC50 (Cannabinoid receptor 1; read-out: EC50): > 10000 nM; inhibition (BT-549 [6]): Dose-Dependent Effect; Activity (HCC1954): Active; inhibition (BT-549 [7]): Active; Activity (Cannabinoid receptor 2 [8]): inactive; Activity (BT-549 [9]): inactive; Activity (Cannabinoid receptor 2 [10]): inactive; Activity (Cannabinoid receptor 2 [11]): Tde; Activity (BT-549 [12]): inactive; Activity (BT-549 [13]): inactive; Activity (MCF-10A): Non-Toxic; EC50 (Cannabinoid receptor 2 [1]; read-out: EC50): 110 nM; Activity (BT-549 [14]): <=50%
COc1cccc(S(=O)(=O)Oc2ccc3c(c2)OC2(CCCCC2)N(CCCCC#N)C3=O)c1	< 80	> 10000	776	–
N#Cc1cccc(S(=O)(=O)Oc2ccc3c(c2)OC2(CCCCC2)N(Cc2ccccc2)C3=O)c1	< 80	> 10000	355	–
N#Cc1ccc(CN2C(=O)c3ccc(OCc4ccc(OC(F)(F)F)cc4)cc3OC23CCCCC3)cc1	< 80	–	–	pEC50 (Cannabinoid receptor 2 [1]): inactive
Cn1ccc(S(=O)(=O)Oc2ccc3c(c2)OC2(CCCCC2)N(Cc2ccc(C#N)cc2)C3=O)n1	< 80	> 10000	372	–
O=C1c2ccc(OS(=O)(=O)Cc3ccccc3)cc2OC2(CCCCC2)N1Cc1ccccc1	< 80	> 10000	759	–
COc1ccc(S(=O)(=O)Oc2ccc3c(c2)OC2(CCCCC2)N(Cc2ccccc2)C3=O)cc1	< 80	> 10000	1480	–
CN1C(=O)c2ccc(OS(=O)(=O)c3ccc(Oc4ccccc4)cc3)cc2OC1(C)C	< 80	–	–	–
CCCn1c(C)c(C(=O)c2cccc3ccccc23)c2ccccc21	–	–	–	inhibition (BT-549 [15]): Active; Activity (BT-549 [16]): Active; Activity (BT-549 [17]): inactive; Activity (Cannabinoid receptor 2 [18]): 233%
O=C1c2ccc(OS(=O)(=O)c3cccc([N+](=O)[O-])c3)cc2OC2(CCOCC2)N1Cc1ccccc1	< 80	> 10000	204	–
N#Cc1ccc(S(=O)(=O)Oc2ccc3c(c2)OC2(CCCCC2)N(Cc2ccccc2)C3=O)cc1	< 80	> 10000	288	–
CC1(C)NC(=O)c2ccc(OS(=O)(=O)c3cccc4ccccc34)cc2O1	< 80	–	–	–
